The record followed here is PubChem BioAssay AID504413 (Broad Institute, 2011).

Experiment [1] can be described thus: apoptosis induction in A1-BIM primed fibroblasts – cell-based, A1-2A-BIM MEF, luminescence, dry powder, A1 inhibitor project, dose response (AID 504413). To be noted: MEF A1-2A-BIM cells, caspase-3/7 Glo luminescence; stronger effect = higher value. In short, it runs like this:
(§1)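 Test system: mouse embryonic fibroblasts co-expressing A1-2A-BIM, primed for A1 dependence; medium: RPMI-1640, 10% FBS; timing: 37 °C compound 3 h, room-temperature reagent 1 h; signal: Caspase-3/7 luminescence from DEVD-luciferin substrate reagent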

For experiment [2], the system named is MEF A1-2A-BIM cells, caspase-3/7 Glo luminescence. The description is as above. In short, it runs like this: as §1

Inconclusive results are not listed. Activity calls are given as the source filed them.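 Rule for the calls: active = in every test run, the fitted curve rises past 10% of the positive control effect within the tested doses; inconclusive = runs disagree, or a flat fit at moderate level, or poor fit; inactive = all runs inactive, including signal going the wrong way.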

As for `Cc1ccc(Sc2c(Sc3ccc(C)cc3)c3ccccc3n(C)c2=O)cc1`, the max activity in experiment [1] was 0.915% (inactive).

As to `Cn1c(=O)c([N+](=O)[O-])c(Cl)c2ccccc21`, the AC10 in experiment [2] was 2.6 µM.

For the molecule `Cc1ccc(Sc2c([N+](=O)[O-])c(=O)n(C)c3ccccc23)cc1`, the AC10 in experiment [2] is 7.28 µM.

Turning to `O=c1[nH]c2ccccc2c(O)c1[N+](=O)[O-]`, the max activity in experiment [1] is 0.403% (inactive).

On to `COc1ccc(CCNc2nc(N3CCCC3)nc(N3CCCC3)n2)cc1OC`, for which, in experiment [1], the max activity was 4.48% (inactive).

`COCCn1c(=O)c(Sc2ccc(C)cc2)c(Sc2ccc(C)cc2)c2ccccc21`: the max activity in experiment [1] was 4.03% (inactive).

As to `COc1ccc(N2CCN(c3nc(NCCc4ccc(OC)c(OC)c4)nc(N4CCOCC4)n3)CC2)cc1`, the max activity in experiment [1] was -3.19% (inactive).

Take `CCn1c(=O)c(Sc2ccc(C)cc2)c(Sc2ccc(C)cc2)c2ccccc21`: in experiment [1], the max activity was 3.42% (inactive).

With `COc1ccc(CCNc2nc(N3CCOCC3)nc(N3CCOCC3)n2)cc1OC`, the max activity in experiment [1] is -1.95% (inactive).

For `Cc1ccc(Sc2c(Sc3ccc(C)cc3)c3ccccc3n(Cc3ccccc3)c2=O)cc1`, the max activity in experiment [1] is 6.71% (inactive).

As to `O=C(COc1ccc(Cl)cc1Cl)NNc1nc(N2CCOCC2)nc(N2CCOCC2)n1`, the max activity in experiment [1] was -3.81% (inactive).

For `Cn1c(=O)c([N+](=O)[O-])c(Sc2ccccn2)c2ccccc21`, in experiment [2], the AC10 was 3.78 µM.

As to `C/C(=N\Nc1nc(N2CCCCC2)nc(N2CCCCC2)n1)c1ccc(F)cc1`, in experiment [1], the max activity is 0.285% (inactive).

Turning to `COCCn1c(=O)c([N+](=O)[O-])c(Cl)c2ccccc21`, the AC10 in experiment [2] was 1.9 µM.

`COc1nc2ccccc2c(Cl)c1[N+](=O)[O-]`: in experiment [1], the max activity was -3.3% (inactive).

On to `COc1c([N+](=O)[O-])c(=O)n(C)c2ccccc12`, for which the max activity in experiment [1] is -4.02% (inactive).

`Cc1ccc(S(=O)(=O)c2c([N+](=O)[O-])c(=O)n(C)c3ccccc23)cc1`: the AC10 in experiment [2] was 7.02 µM.

In the case of `COc1nc2ccccc2c(Sc2ccc(C)cc2)c1[N+](=O)[O-]`, the max activity in experiment [1] is -2.09% (inactive).

In the case of `Cn1c(=O)c(Sc2ccccn2)c(Sc2ccccn2)c2ccccc21`, the max activity in experiment [1] was -0.138% (inactive).
